From PubChem BioAssay
CHO parental Ca: signal in parental CHO cells, OX1R antagonist counter-screen; parental CHO-K1, ATP-induced calcium, Fluo-8 fluorescence; 0.63% of 330,000 active; inhibition, % at 5.6 µM; AID 463079;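 active = inhibition above that plate's mean sample inhibition plus 3 SD, cut at about 26% in these data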
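Test system: untransfected parental CHO cell line. Compound: one dose, 5.6 µM nominal. Detection: intracellular calcium via Fluo-8 no-wash fluorescent dye. Measure: % inhibition. Benchmarks: ATP-challenged DMSO wells low, unchallenged DMSO wells high.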
OX1R antag-1: antagonists of human orexin 1 receptor (OX1R); AID 485270; 1.8% of 330,000 active; OX1R-expressing cells, FRET antagonist read-out; inhibition, % at 6.6 µM; O43613; in the data active = inhibition mostly above about 38%, no sharp cut-off; inactive = mostly below about 40%
Target sequence (O43613 whole entry, looked up): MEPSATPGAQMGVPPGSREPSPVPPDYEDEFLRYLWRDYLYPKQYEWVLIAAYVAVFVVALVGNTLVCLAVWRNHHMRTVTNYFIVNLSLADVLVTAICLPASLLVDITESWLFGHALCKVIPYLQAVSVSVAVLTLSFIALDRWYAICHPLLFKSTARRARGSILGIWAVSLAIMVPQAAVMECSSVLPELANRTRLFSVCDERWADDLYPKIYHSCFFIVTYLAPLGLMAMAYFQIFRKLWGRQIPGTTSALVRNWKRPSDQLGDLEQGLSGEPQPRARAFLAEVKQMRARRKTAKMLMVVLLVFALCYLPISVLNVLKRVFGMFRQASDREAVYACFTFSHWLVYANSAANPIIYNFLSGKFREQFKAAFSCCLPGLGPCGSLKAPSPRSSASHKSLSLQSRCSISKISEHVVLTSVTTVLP
GalR3 antagonist: human GalR3 antagonism | HEK293 GalR3-CNG cAMP membrane potential fluorescence; galR3 body fused to GalR1 C-terminus | inhibition, % at 3 µM | 0.44% of 360,000 active;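 active = inhibition above the screen-wide average plus 3 SD, cut at about 13% in these data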;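 also: forskolin and galanin both at EC90 stimulate the cells; cAMP rise reported by CNG channel membrane potential dye signal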
OX1R antag-2: human HCRTR1 antagonism. O43613. CHO/OX1R cells, Fluo-8 calcium fluorescence, orexin A. AID 434989. inhibition, % at 5 µM. 0.43% of 330,000 active;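 active = inhibition above its plate's threshold, mean inhibition of all tested compounds on the plate plus 3 SD, cut at about 37% in these data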
GPR7 antagonist: antagonists of human GPR7 (neuropeptides B/W receptor 1) | P48145 | GPR7-expressing cells, fluorescence antagonist assay | AID 1861 | inhibition, % at 4.4 µM | 1.1% of 290,000 active; in the data active = inhibition above about 16%, passing the limit was not always enough;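 also: cells stimulated with the agonist NPW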
Each line names hits and unclear results; the compound was inactive in the other large screens. Most compounds without a hit are left out; they make up all but 3.1% or so of the library.

CC(C)C1=CC2C3C(C(C(C)C)=CC(=O)[C@@]3(C)O)C1C(=O)C2(C)O (stereo partly drawn)	none (no result: CHO parental Ca, OX1R antag-1, OX1R antag-2, GPR7 antagonist)
O=[N+]([O-])c1ccc(Nc2ccccc2)c2nonc12	OX1R antag-1 68.0
COc1ccccc1CNc1nc(Nc2cccc(-c3cnco3)c2)c2sccc2n1	none (no result: CHO parental Ca, OX1R antag-1, OX1R antag-2, GPR7 antagonist)
O=C(CNC(=O)c1ccc(Br)o1)NNC(=O)c1ccccc1O	none (no result: GPR7 antagonist)
CC1CN(C(=O)c2cc(-c3ccc(Cl)s3)nc3ccccc23)CC(C)O1 (stereo not drawn)	none (no result: GPR7 antagonist)
C[C@@H]1CN([C@@H](C)CO)C(=O)c2cc(Br)cnc2O[C@@H]1CN(C)C(=O)c1ccc(F)cc1	none (no result: CHO parental Ca, OX1R antag-1, OX1R antag-2, GPR7 antagonist)
O=c1ccc2ccc(Oc3ccc([N+](=O)[O-])cc3[N+](=O)[O-])cc2o1	OX1R antag-1 85.3 (no result: GalR3 antagonist)
C=C(C(=O)c1ccccc1)C(NC(C)(C)C)c1ccccc1 (stereo not drawn)	none (no result: CHO parental Ca, OX1R antag-1, OX1R antag-2, GPR7 antagonist)
O=C(Nc1cnn(Cc2ccc(Cl)cc2)c1)c1ccc([N+](=O)[O-])cc1	CHO parental Ca 64.2
O=C(NCCc1ccccc1Cl)[C@@H]1CCCN1C(=O)[C@@H](NS(=O)(=O)c1ccc(F)cc1F)C1CCCCC1	none (no result: CHO parental Ca, OX1R antag-1, OX1R antag-2, GPR7 antagonist)
COc1cc(CN2CCCC(N3CCN(c4ccc(F)cc4)CC3)C2)ccc1F (stereo not drawn)	none
S=c1[nH]nc2sc3ccccc3n12	none (no result: CHO parental Ca, OX1R antag-1, OX1R antag-2, GPR7 antagonist)
CCS(=O)(=O)Nc1cccc(C2=NN(S(=O)(=O)c3ccc(F)cc3)C(c3cccs3)C2)c1 (stereo not drawn)	none
O=c1cc(-c2c(F)c(F)c(F)c(F)c2F)oc2c(F)c(F)c(F)c(F)c12	CHO parental Ca 68, OX1R antag-1 45, OX1R antag-2 43 (no result: GalR3 antagonist)
N#CC1=C(N)NC(SCC(=O)c2ccc(Cl)cc2)=C(C#N)C12CCCC2	OX1R antag-2 53.1
CC(Oc1ccc(Cl)cc1Cl)c1nc(-c2ccc(NC(=O)c3ccncc3)cc2)no1 (stereo not drawn)	CHO parental Ca 43.2
O=C(Cc1ccccc1)NNC(=O)c1ccc(Br)o1	none (no result: CHO parental Ca, OX1R antag-1, OX1R antag-2)
CCn1c(=NC(=O)c2ccco2)sc2cccc(F)c21	OX1R antag-1 65 (no result: GalR3 antagonist)
CCC(NC(=S)NCc1ccc(F)cc1)c1ccc(C(C)C)cc1 (stereo not drawn)	CHO parental Ca 42
COc1ccc(CCNC(=O)CCn2c(=O)c3cccn3c3cccnc32)cc1OC	none
O=C(Nc1ccccc1)c1ccc(S(=O)(=O)Nc2cccc(O)c2)cc1	none
N#C/C(=C\c1c(F)cccc1Cl)c1nn(-c2ccccc2)c(-n2cccc2)c1C#N	OX1R antag-1 36
COc1ccc(NC(=O)N(C)C[C@@H]2OCc3cnnn3CCCC(=O)N([C@@H](C)CO)C[C@@H]2C)cc1	none (no result: CHO parental Ca, OX1R antag-1, OX1R antag-2, GPR7 antagonist)
COC(=O)C(NC(=O)c1ccc(F)cc1)(Nc1nc(C)cs1)C(F)(F)F (stereo not drawn)	GPR7 antagonist 17
C[C@@H]1NC(=O)c2cc([N+](=O)[O-])cc(I)c2OCC[C@@H](C(=O)NC(CC(=O)O)C(N)=O)NC(=O)[C@H](CCC(=O)O)NC1=O (stereo partly drawn)	OX1R antag-1 62 (no result: GalR3 antagonist)
COc1ccc(/C=C2\CCCc3c2nc2ccccc2c3C(=O)O)cc1OC	OX1R antag-1 63 (no result: GalR3 antagonist)
N#Cc1c(=O)c2nc(NCc3ccccc3)ncc2n2ccccc12	OX1R antag-1 62
CSc1cccc(NC(=O)C(=O)NCc2ccccc2)c1	CHO parental Ca 28
COc1ccc(NC(=O)c2ccc([N+](=O)[O-])o2)cc1	OX1R antag-1 49
COc1c(F)cccc1C1=CC(=O)C[C@H](c2ccc(F)cc2)C1	none (no result: CHO parental Ca, OX1R antag-1, OX1R antag-2, GPR7 antagonist)
COc1ccc(NC(=O)c2c(C)noc2C)cc1S(=O)(=O)N1CCCCC1	none (no result: CHO parental Ca, OX1R antag-1, OX1R antag-2, GPR7 antagonist)
COCCNC(=O)CCc1c(C)nc2c(c(C)nn2-c2ccc(C)cc2)c1C	none
C=CCn1cc(CN2CCC(C(=O)Nc3cccc(-c4cccc(F)c4)c3)CC2)c(C)n1	none
COCc1cc(C)nc2sc(C(=O)Nc3cccc(OC)c3)c(N)c12	OX1R antag-1 39
C=CCc1cccc(/C=N/NC(=O)C(=O)Nc2ccc(C)cc2)c1O	OX1R antag-1 49
COc1ccc(C2(C)NC(=O)N(CC(=O)Nc3ccc(-c4nc5ccc(C)cc5s4)cc3)C2=O)cc1 (stereo not drawn)	CHO parental Ca 29
O=C(COC(=O)c1cc(-c2cccs2)nc2ccccc12)NCc1ccco1	OX1R antag-1 72.3
CCOC(=O)C1=C(CC)Nc2ccccc2N=C1NC(=O)Nc1ccc(Cl)c(Cl)c1	CHO parental Ca 63.7, OX1R antag-1 95.7, OX1R antag-2 64.4
COc1ccc(NC(=O)CN(C2CCCCC2)S(C)(=O)=O)cc1OC	none
C[C@@H]1ON(C)[C@H]2C[C@H]3c4[nH]c5cccc(-c6ccccc6)c5c4CCN3C[C@@H]12	none (no result: CHO parental Ca, OX1R antag-1, OX1R antag-2, GPR7 antagonist)
